{"source": "paper PMC6001286", "about": "(Advanced biosystems, 2017)", "key": {"[1]": {"assay": "on-bead flow cytometry binding to healthy plasma exosomes", "design": "species or system human", "settings": "exosomes isolated by ultracentrifugation", "in_short": "(§1)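 Exosomes were isolated by ultracentrifugation: Jurkat EV-depleted culture supernatant, or whole plasma from three healthy donors. Spins were 300 × g, 2,000 × g and 10,000 × g, then twice 100,000 × g for 2 hr at 4°C. Exosomes (10 μg protein) were labeled overnight with FITC-PEG peptide or scrambled analogue (1 μL of 5 mM). Free peptide was removed by 3000 Da spin column. Samples were adsorbed to 3.9 μm aldehyde/sulfate latex beads for flow cytometry. Triplicates, ≥10,000 beads each.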"}, "[2]": {"system": "Jurkat tumor cells", "assay": "flow cytometry binding to Jurkat cells", "format": "cell-based, human", "settings": "α4β1-expressing; data not shown", "in_short": "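Jurkat cells were grown in RPMI 1640 with 10% FBS and penicillin/streptomycin (37°C, 5% CO2). Cells were incubated 30 min in 3% FBS/PBS with FITC-PEG-labeled peptide or scrambled analogue at 1 μM; anti-α3-FITC was used at 1 μg per million cells. Cells were washed thrice and resuspended in 3% FBS with 1% sodium azide. Three replicates, ≥10,000 gated cells each.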"}, "[3]": {"assay": "on-bead flow cytometry binding to Jurkat exosomes", "design": "species or system human", "settings": "α4β1-expressing, data not shown", "in_short": "as §1"}}, "note": "Starred links: 1 amine or outer side, 2 acyl side, 3 side chain; linkers in the order of their positions; H or OH if unused. Positions of bridges follow the written chain, without caps; N, C: chain ends. Non-standard residues stand in square brackets, D forms with d. Primed or numbered codes have the meaning given here. *: point of attachment. PEG2′ = PEG2 (Ebes) spacer between FITC and the peptide N-terminus, O=C(CCC(=O)[*:2])NCCOCCOCCN[*:1]; FITC = O=C1OC2(c3ccc(O)cc3Oc3cc(O)ccc32)c2ccc(NC(=S)*)cc21; Phe(3,5-F2) = N[C@@H](Cc1cc(F)cc(F)c1)C(=O)O; Hyp = O=C(O)[C@@H]1C[C@@H](O)CN1", "data": [{"substance": "scr-LXY30-Fl: scr-LXY30 labeled with fluorescein isothiocyanate dye via PEG2 spacer at the peptide N-terminus ({FITC-PEG2′}-[dC]G[dD][Hyp][Phe(3,5-F2)]GN[dC]R-NH2; disulfide 1-8)", "values": [{"measurement": "binding to healthy human plasma exosomes", "setting": "[1]", "result": "did not exhibit significant binding"}, {"measurement": "binding to Jurkat cells", "setting": "[2]", "result": "minimal extent"}, {"measurement": "binding to Jurkat exosomes", "setting": "[3]", "result": "minimal extent"}]}, {"substance": "[cGd-Hyp-Phe(3,5-diF)-G-NcR] (disulfide) [scr-LXY30]", "values": [{"measurement": "binding to healthy human plasma exosomes", "setting": "[1]", "result": "limited binding"}]}]}
